Compound activity (PubChem BioAssay)
FAS-TE inh: FAS thioesterase domain inhibitors, primary screen, biochemical, fluorescence intensity, uHTS. recombinant FAS-TE, OMFH fluorogenic substrate, fluorescence endpoint. inhibition, % at 15 µM. 360,000 compounds, 0.67% hits;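 active means compounds whose normalised, plate-corrected inhibition of enzyme fluorescence in the single-dose primary screen is 50% or more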
Rtt109 Vps75: inhibitors of C. albicans Rtt109/Vps75 HAT, primary screen, biochemical, ThioGlo CoA-SH fluorescence, plate reader; Histone acetyltransferase RTT109 (Candida albicans (strain SC5314 / ATCC MYA-2876)), …; inhibition, % at 34.9 µM; AID 540336, 2011; purified Rtt109/Vps75, 4 h; 330,000 compounds, 0.16% hits;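 active means inhibition of at least 50% in every replicate; inconclusive means best replicate reaches 50% inhibition but some replicates fall short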
ALR inh: inhibitors of human ALR sulfhydryl oxidase, primary screen, biochemical, H2O2 detection, HRP-luminol luminescence, single point; 290,000 compounds, 3.8% hits; inhibition, % (concentration not given with the values); purified ALR, DTT oxidation;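 active means mean replicate inhibition above about 79%, with every replicate also reaching it, limit read from the data; inconclusive means only one of the two criteria met; inactive means mean below limit and not every replicate reaching it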
UCH37 DUB inh: inhibitors of human UCH37 deubiquitinase, primary screen, biochemical, Ub-AMC cleavage, fluorescence; inhibition, % (test concentration not listed); 330,000 compounds, 0.33% hits; purified proteasome/UCH37; AID 588478, 2011;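 active means mean inhibition over replicate wells above about 20%, limit read from the data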
Target sequence (Q9Y5K5 whole entry, looked up): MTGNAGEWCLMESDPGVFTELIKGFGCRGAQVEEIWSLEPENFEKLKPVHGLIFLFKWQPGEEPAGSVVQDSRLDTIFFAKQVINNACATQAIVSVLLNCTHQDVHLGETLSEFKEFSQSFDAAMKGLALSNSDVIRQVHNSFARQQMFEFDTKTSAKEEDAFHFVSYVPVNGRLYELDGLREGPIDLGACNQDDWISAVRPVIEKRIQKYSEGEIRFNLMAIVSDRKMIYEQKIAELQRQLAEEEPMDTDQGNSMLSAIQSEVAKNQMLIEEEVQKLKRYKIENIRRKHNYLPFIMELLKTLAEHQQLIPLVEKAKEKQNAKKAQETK
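Signal – fluorescence, ex 355 nm, em 460 nm · System – Proteasome-bound UCH37 · Input – 0.15 nM proteasome as dispensed · Timing – 30 min preincubation with enzyme, 25 min cleavage at room temperature · Read-out basis – percent inhibition of cleavage signal versus uninhibited and no-proteasome wells · Medium – Tris-HCl pH 7.4 with ATP-MgCl2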
HDAC3 inh: HDAC3 deacetylase inhibitors, primary screen, biochemical, fluorescence, cell-free homogeneous. Histone deacetylase 3 (Homo sapiens), O15379. recombinant HDAC3, fluorogenic peptide/trypsin coupled. inhibition, % at 8.3 µM. 320,000 compounds, 0.15% hits. AID 2718, 2010; in the data active means inhibition above about 26%, passing the limit was not always enough; inconclusive means no clear call, values can overlap the other calls
PfM18AAP inh: PfM18AAP inhibitors, malaria aminopeptidase, primary screen, biochemical, QFRET, recombinant enzyme; M18 aspartyl aminopeptidase (Plasmodium falciparum 3D7); H-Glu-NHMec fluorogenic cleavage; inhibition, % at 7.35 µM; 290,000 compounds, 1.2% hits; AID 1822, 2009;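 active means inhibition above the campaign mean inhibition over all tested compounds plus 3 SD, cut at about 28% in these data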
Numbers stand for hits. Rows were chosen to be rich in hits. Some 4.6% of all compounds tested hit in one or more screens of this group.

What do the screens show for `Nc1nc(-c2ccc(Oc3ccccc3)cc2)cs1`?
FAS-TE inh: inactive; Rtt109 Vps75: inactive; ALR inh: 99; UCH37 DUB inh: inactive; HDAC3 inh: inactive; PfM18AAP inh: inactive

How did COc1cc2sc3cc(NCCCN4CCOCC4)ccc3c(=O)c2cc1OC do in these assays?
FAS-TE inh: inactive; Rtt109 Vps75: inactive; ALR inh: 99; UCH37 DUB inh: inactive; HDAC3 inh: inactive

Results for O=[N+]([O-])c1cccc(NN=Cc2cccc(O)c2O)c1 ?
UCH37 DUB inh: inactive

Results for O=C(C1CC1)N1CCN=C1SCc1ccc(F)cc1 ?
FAS-TE inh: inactive; Rtt109 Vps75: inactive; ALR inh: 99.7; UCH37 DUB inh: inactive; HDAC3 inh: inactive; PfM18AAP inh: inactive

Results for S=c1[nH]nc(-c2ccccn2)n1/N=C/c1ccc(-c2ccccc2Cl)o1 ?
FAS-TE inh: inactive; Rtt109 Vps75: inactive; ALR inh: 97; HDAC3 inh: inactive; PfM18AAP inh: inactive

Results for CC(C)C(NC(=O)c1ccccc1)C(=O)OCc1cc([N+](=O)[O-])cc2c1OCOC2 (stereo unspecified) ?
FAS-TE inh: inactive; Rtt109 Vps75: inactive; ALR inh: inactive; UCH37 DUB inh: inactive; HDAC3 inh: inactive; PfM18AAP inh: inactive

Results for CN(C)c1ccc(/C=N/NC(=O)CCC(=O)NCc2ccccc2)cc1 ?
FAS-TE inh: inactive; Rtt109 Vps75: inactive; ALR inh: 87; HDAC3 inh: inactive; PfM18AAP inh: inactive

Results for C=CCn1c(N)cc(=O)nc1SCC(=O)Nc1ccc(C(=O)OCC)cc1 ?
FAS-TE inh: inactive; Rtt109 Vps75: inactive; ALR inh: 99; UCH37 DUB inh: inactive; HDAC3 inh: inactive; PfM18AAP inh: inactive

Results for CCOC(=O)C1=C(O)/C(=C/c2ccc(-c3ccccc3C(=O)O)o2)SC1=Nc1ccc(OC)cc1 ?
FAS-TE inh: inactive; Rtt109 Vps75: inactive; UCH37 DUB inh: 24; PfM18AAP inh: inactive

What do the screens show for `O=C(Cc1ccc(Br)cc1)N1CCN(C(=O)c2ccccc2)CC1`?
FAS-TE inh: inactive; Rtt109 Vps75: inactive; ALR inh: inactive; UCH37 DUB inh: inactive; HDAC3 inh: inactive

What do the screens show for `COc1ccc(-c2n[nH]c(=S)n2-c2ccc(C)cc2C)cc1`?
FAS-TE inh: inactive; Rtt109 Vps75: inactive; ALR inh: inactive; UCH37 DUB inh: inactive; HDAC3 inh: inactive; PfM18AAP inh: inactive

What do the screens show for `O=C1N[C@@H](Cc2ccccc2)COC(=O)[C@@H](Cc2ccc(F)cc2)CC/C=C/C[C@@H]1CC(=O)N(CCO)Cc1ccccc1`?
FAS-TE inh: inactive; Rtt109 Vps75: inactive; ALR inh: inactive; UCH37 DUB inh: inactive; HDAC3 inh: inactive

Results for CC(=O)c1cn(CC(=O)Nc2ccc(C)c(C)c2)c2ccccc12 ?
FAS-TE inh: inactive; Rtt109 Vps75: inactive; ALR inh: inactive; UCH37 DUB inh: inactive; HDAC3 inh: inactive; PfM18AAP inh: inactive

What do the screens show for `Oc1sc(C=Nc2ccccc2)c2ccccc12`?
FAS-TE inh: inactive; Rtt109 Vps75: inconclusive; ALR inh: 84; UCH37 DUB inh: inactive; HDAC3 inh: inactive; PfM18AAP inh: inactive

How did COc1ccc(OCCn2cc(/C(N)=N/O)c3ccccc32)cc1 do in these assays?
FAS-TE inh: inactive; Rtt109 Vps75: inactive; UCH37 DUB inh: inactive; HDAC3 inh: inactive; PfM18AAP inh: inactive

How did O=C(CN1c2ccccc2Sc2ccccc21)NN=Cc1ccc([N+](=O)[O-])cc1 do in these assays?
UCH37 DUB inh: inactive

What do the screens show for `Cc1ccc(/C=N/Nc2ccc3ccccc3n2)o1`?
FAS-TE inh: inactive; Rtt109 Vps75: inactive; ALR inh: 99; HDAC3 inh: inactive; PfM18AAP inh: inactive

Results for CC(=NNC(=O)CCC(=O)NCc1ccccc1)c1ccco1 ?
UCH37 DUB inh: inactive

Results for CC(C)c1ccc(NC2CCCN(C(=O)c3ccoc3)C2)cc1 (stereo unspecified) ?
FAS-TE inh: inactive; Rtt109 Vps75: inactive; ALR inh: 99; UCH37 DUB inh: inactive; HDAC3 inh: inactive; PfM18AAP inh: inactive

How did CCN(CC(=O)Nc1c(F)cccc1F)C(=O)c1ccc(C2SCCS2)cc1 do in these assays?
FAS-TE inh: inactive; Rtt109 Vps75: inactive; UCH37 DUB inh: inactive; HDAC3 inh: 62

What do the screens show for `Cc1onc(-c2c(F)cccc2Cl)c1C(=O)NC1CC1`?
FAS-TE inh: inactive; Rtt109 Vps75: inactive; ALR inh: inactive; UCH37 DUB inh: inactive; HDAC3 inh: inactive; PfM18AAP inh: inactive

What do the screens show for `CC(C)CCOCC(O)CCC(=O)NNC(=S)Nc1ccccc1` (stereo unspecified)?
FAS-TE inh: inactive; Rtt109 Vps75: inactive; ALR inh: inactive; UCH37 DUB inh: inactive; HDAC3 inh: inactive; PfM18AAP inh: inactive
